Test results taken from PubChem BioAssay.
A number with no mark means an inactive call. Inconclusive results are not listed. The source made the active and inactive calls.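 How the source made its calls, unless noted: active means cell viability at or below a set limit in both duplicate runs, the limit being the all-compound median minus 4 SD (cut at about 23% in these data, passing the limit was not always enough); inconclusive means no clear call, values can overlap the other calls; inactive means the rest.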

Assays:
[1] = OD615 S. cerevisiae growth inhibition, permissive medium, pilot counter-assay, permissive growth control for S. cerevisiae lifespan shortening project (AID 705;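 active means growth inhibition above 25% in both replicates, a cutoff set 3 SD above the mean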); settings: OD615, 24 h, at 10 µM, stronger effect = higher value
Outline: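 Material: engineered DeaD yeast; compound dosing: one dose 10 µM, DMSO 0.25% final; measure: yeast growth inhibition indicated by reduced 24 h OD615; detection: OD615 turbidity read; incubation: cells pre-grown 4 h, then 24 h compound exposure, 30 °C humidified; medium: permissive synthetic complete medium with raffinose and galactose carbon sources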

[2] = Restrictive medium S. cerevisiae growth inhibition, OD615, pilot screen of yeast lifespan reduction project, restrictive growth control (AID 706;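 active means growth inhibition above a set limit, 3 SD over mean compound inhibition, in both replicates, cut at about 43% in these data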;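 further: modified DeaD lifespan yeast strain shifted to restrictive glucose medium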); settings: OD615, 48 h, at 10 µM, stronger effect = higher value
Outline: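 material = engineered S. cerevisiae DeaD strain | medium = glucose-based CSMM-D restrictive medium | times = 4 h pre-incubation, 48 h exposure at 30 °C | technique = OD615 absorbance reading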

[3] = viability gain of MRP-1-high H69AR cells under doxorubicin, pilot screen, MRP-1 activator project, CellTiter-Glo, duplicate (AID 807;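 active means viability increase at or above a cutoff of the median across tested compounds plus 3 SD, cut at about 8.5% in these data, passing the limit was not always enough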;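 further: compound pretreatment 18-22 h then 72 h combined with doxorubicin; 0% = doxorubicin alone and 100% = vehicle without doxorubicin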); settings: H69AR viability with doxorubicin, CellTiter-Glo luminescence; at 10 µM; stronger effect = higher value
[4] = growth suppression of beta-catenin knockout HCT116, pilot screen, human colon tumor cells (AID 823); settings: CellTiter-Glo, 60 h, at 10 µM, stronger effect = lower value;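 further: 0% = wells killed by 20 µM Hyamine and 100% = untreated DMSO cell wells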
[5] = growth suppression of PTEN-deleted HCT116, pilot screen, cell-based, HCT116 clonal line, CellTiter-Glo (AID 824;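 active means viability at or below 27.92% in each of two runs, the all-compound median minus 4 SD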;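 further: 0% = 20 µM Hyamine control and 100% = vehicle cell control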); settings: 60 h, at 10 µM, stronger effect = lower value
[6] = inhibitors of the yeast RAM network, pilot screen, dse1pr::URA3 reporter, 5-FOA selection (AID 869;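 active means inhibition over a set limit, the all-compound mean plus 3 SD, in both replicate runs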;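 further: 0% = DMSO wells with no growth and 100% = 10 µM 1-NA-PP1 with full growth; RAM network block rescues cells from 5-FOA so hits raise OD615 growth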); settings: S. cerevisiae dse1pr::URA3 5-FOA growth, OD615, 2 d; at 10 µM; stronger effect = higher value; strain carries analog-sensitive mutant Cbk1 kinase
[7] = RAM signaling pathway blockade in yeast – S. cerevisiae, Pdr1DBD-CYC8 efflux-inhibited sensitized strain, primary screen (AID 1298;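 active means RAM network inhibition above 8.4% in each of two replicates, 3 SD over the compound average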;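 further: 0% = DMSO untreated cells without growth and 100% = 10 µM 1-NA-PP1 full growth; higher means more yeast growth rescued from 5-FOA killing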); settings: S. cerevisiae cbk1-as DSE1-URA3 strain, 5-FOA growth OD615, 2 d; at 50 µM; stronger effect = higher value

| Compound | growth inhibition [1] | growth inhibition [2] | viability increase [3] | viability [4] | viability [5] | inhibition [6] | RAM network inhibition [7] |
| --- | --- | --- | --- | --- | --- | --- | --- |
| Cc1ccc(Cl)cc1N1CCN(C(=O)C2CCN(c3nnc(-n4cccc4)s3)CC2)CC1 | -6.07% | -7.06% | 2.36% | 64% | 64% | 4.06% | 8.04% |
| O=C(C1=C(O)C(=O)N(CCN2CCOCC2)C1c1ccncc1)c1ccco1 (stereo not drawn) | -15.4% | 2.89% | -3.57% | 98.3% | 93.2% | 2.35% | 2.42% |
| NC(=O)CSc1nc2ccccc2n1-c1ccccc1 | -9.13% | 1.74% | -0.83% | 99% | 97.5% | 0.02% | 0.62% |
| CCCCN(C)C(=O)c1c[nH]c2ccc(S(=O)(=O)N3CCOCC3)cc2c1=O | -5.67% | -15.5% | 0.64% | 109% | 98.8% | 2.05% | 5.01% |
| COc1ccc(O)c(C(=O)c2cnn(C(=O)c3cc(C)oc3C)c2)c1 | -9.76% | -11.3% | -1.89% | 97.2% | 88.7% | 2.02% | 1.5% |
| COc1ccc(N=C(C)C2=C(O)COC2=O)cc1 | -1.31% | 5.13% | -3.62% | 97.6% | 99% | 1.12% | 5.23% |
| Cc1ccc(CC2CC(=O)N(c3cc(C)on3)C2=O)cc1 (stereo not drawn) | -17.8% | -19.9% | 0.79% | 100% | 94% | 1.73% | -0.79% |
| CCOC(=O)N1CCN(C(=O)c2ccccc2NC(=O)COc2ccccc2C)CC1 | -9.27% | 3.48% | -1.77% | 86.3% | 82.2% | 1.29% | 5.67% |
| c1ccc(CNn2c(N3CCOCC3)nc3ccccc32)cc1 | -14.9% | -10.9% | -3.02% | 93% | 93.2% | 0.5% | 4.26% |
| Cc1cc(-c2nnco2)c(C)n1-c1ccc(F)cc1 | -8.75% | -5.7% | -2.15% | 84.2% | 85.3% | 0.83% | 4.69% |
| Cn1ccnc1SC(=O)N1c2ccccc2Sc2ccccc21 | 0.525% | 0.605% | -0.9% | 88.8% | 91.4% | 1.25% | 3.37% |
| Cc1ccc(C(=O)NCCCCNC(=O)c2ccc(C)o2)o1 | -5.8% | -4.64% | -1.97% | 106% | 96.3% | 3.56% | 4.03% |
| CCCCOC(=O)Nc1nc(CC(=O)OCC)cs1 | -1.73% | -4.89% | 1.05% | 92.2% | 95.7% | -0.45% | 1.89% |
| CCN1c2ccccc2NC2N=C(OC)C(c3ccccc3)C21 (stereo not drawn) | -38.2% | 7.12% | -8.25% | 3.31% (active) | 2.97% (active) | 2.47% | 3.8% |
| CN(CC(CC(=O)Nc1nncs1)c1ccccc1)S(=O)(=O)c1ccccc1 (stereo not drawn) | -13.9% | -11.4% | -1.16% | 96.2% | 81.2% | 1.82% | 3.38% |
| N#Cc1nc(COc2cccc(Cl)c2)oc1NCc1ccco1 | -14% | 3.77% | -2.87% | 89% | 89.4% | 1.65% | 7.41% |
| O=C(C1CC1)N1CCCN(C(=O)C2CC2)CC1 | 2.42% | -1.38% | -1.86% | 98.8% | 97.1% | 2.03% | 4.69% |
| CN(C)C=NC(=O)/C(C#N)=C1\CCc2ccccc2N1 | -9.21% | -2.15% | -2.2% | 95.2% | 92.5% | 0.705% | 6.77% |
| O=C(NC1CCN(Cc2ccccc2)CC1)C1CCCN(c2nnc(-n3cccc3)s2)C1 (stereo not drawn) | -4.03% | 11.1% | -4.97% | 93.1% | 84.5% | 0.085% | 0.11% |
| CC(CCc1ccccc1)NC(=O)C1CCN(C(=O)c2sccc2-n2cccc2)CC1 (stereo not drawn) | -4.79% | 0.295% | 2.68% | 93.8% | 89.3% | 1.75% | 2.14% |
| CC1=CS/C(=C(/C#N)C(=O)NCc2ccco2)N1c1ccccc1 | -0.435% | -4.64% | -2.99% | 117% | 97.6% | 2.08% | 1.49% |
| Cc1c(C(=O)NCc2cccnc2)oc2ccc(S(=O)(=O)N3CC(C)CC(C)C3)cc12 (stereo not drawn) | -3.33% | 16.4% | -4.52% | 93% | 87.1% | 1.87% | 2.77% |
| O=C(O)CCCCCN1C(=O)C(=O)/C(=C(/O)c2ccccc2)C1c1ccccc1 (stereo not drawn) | -21.2% | -18.6% | 0.21% | 100% | 103% | 3.47% | 2.1% |
| COc1cccc(C2NC(=O)NC(C)=C2C(=O)OCCSC)c1OC (stereo not drawn) | -3.21% | -16.4% | -0.87% | 93.7% | 90.6% | 1.07% | 2.02% |
